Source: ChEMBL document CHEMBL1144519, “A Pd(0) based cross-coupling approach to the synthesis of 2-amidopurines and their evaluation as CDK inhibitors” (Bioorg Med Chem, 2007)

Experiments:
[1] = Inhibition of CDK1/Cyclin B from M phase starfish oocytes; design: species or system Marthasterias glacialis; details: oocyte
In short: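 CDK1/cyclin B extracted in homogenization buffer from M-phase Marthasterias glacialis oocytes and affinity-purified on p9CKShs1-Sepharose, eluted with free p9CKShs1. Read-out was P81 phosphocellulose binding, phosphoric acid washes and scintillation counting. Values are blank-subtracted, % of uninhibited activity, with DMSO controls.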

[2] = target: Cyclin-dependent kinase 5/CDK5 activator 1 (Homo sapiens, UniProt Q00535); assay: Inhibition of recombinant mammalian CDK5/p25 expressed in Escherichia coli
Chain of Cyclin-dependent kinase 5/CDK5 activator 1 (Q00535 whole entry, the tested form may be a part): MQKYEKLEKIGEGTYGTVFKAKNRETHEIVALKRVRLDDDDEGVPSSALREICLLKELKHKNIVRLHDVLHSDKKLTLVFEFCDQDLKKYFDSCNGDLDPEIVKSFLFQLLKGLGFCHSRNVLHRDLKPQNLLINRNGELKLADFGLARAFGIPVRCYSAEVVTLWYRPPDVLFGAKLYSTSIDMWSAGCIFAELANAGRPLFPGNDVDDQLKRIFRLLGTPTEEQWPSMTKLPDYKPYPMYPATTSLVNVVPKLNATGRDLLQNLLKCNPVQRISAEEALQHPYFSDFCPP
Chain of Cyclin-dependent kinase 5/CDK5 activator 1 (Q15078 whole entry, further chain, the tested form may be a part): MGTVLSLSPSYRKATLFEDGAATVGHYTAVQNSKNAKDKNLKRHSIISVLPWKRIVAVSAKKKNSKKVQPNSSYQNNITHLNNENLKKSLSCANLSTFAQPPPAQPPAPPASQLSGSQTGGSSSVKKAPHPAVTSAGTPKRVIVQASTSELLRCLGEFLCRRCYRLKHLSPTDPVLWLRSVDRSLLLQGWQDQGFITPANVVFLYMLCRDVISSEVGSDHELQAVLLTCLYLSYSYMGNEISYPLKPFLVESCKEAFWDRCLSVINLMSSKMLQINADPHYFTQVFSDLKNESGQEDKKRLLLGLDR
In short: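 Kinase was CDK5 with p25, a truncated p35 activator. Phosphate incorporation was measured on P81 phosphocellulose paper by scintillation counting. Activity is blank-corrected and expressed as % of activity without inhibitor, with DMSO controls.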

IC50 [2] [nM]	SMILES	IC50 [1] [nM]
1800	COc1ccc(CNc2nc(NC(=O)CC(C)C)nc3c2ncn3C(C)C)cc1	2300
10000	CCCC(=O)Nc1nc(NCCOC)c2ncn(C(C)C)c2n1	13000
7000	COCCNc1nc(NC(=O)C(C)C)nc2c1ncn2C(C)C	–
1300	COc1ccc(CNc2nc(NC(=O)C(C)C)nc3c2ncn3C(C)C)cc1	940
2100	COc1ccc(CNc2nc(C(=O)NCC(C)C)nc3c2ncn3C(C)C)cc1	2400
13000	COCCNc1nc(C(=O)NC(C)C)nc2c1ncn2C(C)C	8300
2000	CC(C)NC(=O)c1nc(NCc2ccc(Cl)cc2)c2ncn(C(C)C)c2n1	1700
16000	COCCNc1nc(C(=O)NCC(C)C)nc2c1ncn2C(C)C	7200
2400	COc1ccc(CNc2nc(C(=O)NC(C)C)nc3c2ncn3C(C)C)cc1	2300
6600	COCCNc1nc(NC(=O)CC(C)C)nc2c1ncn2C(C)C	9600

Further lines, the compound ahead of its results:

SMILES	IC50 [2] [nM]	IC50 [1] [nM]
CCCC(=O)Nc1nc(NCc2ccc(OC)cc2)c2ncn(C(C)C)c2n1	3900	4400
CCCC(=O)Nc1nc(NCc2ccc(Cl)cc2)c2ncn(C(C)C)c2n1	2100	2900
COCCNc1nc(NC(=O)CC(C)=O)nc2c1ncn2C(C)C	–	> 10000
COc1ccc(C(=O)Nc2nc(NCc3ccc(Cl)cc3)c3ncn(C(C)C)c3n2)cc1	19000	40000
COc1ccc(CNc2nc(NC(=O)CC(C)=O)nc3c2ncn3C(C)C)cc1	1600	2400
COCCNc1nc(NC(=O)c2ccc(OC)cc2)nc2c1ncn2C(C)C	–	> 10000
CC(C)CC(=O)Nc1nc(NCc2ccc(Cl)cc2)c2ncn(C(C)C)c2n1	1600	3000
CC(C)C(=O)Nc1nc(NCc2ccc(Cl)cc2)c2ncn(C(C)C)c2n1	900	1200
COc1ccc(CNc2nc(NC(=O)c3ccc(OC)cc3)nc3c2ncn3C(C)C)cc1	3400	4600
